{"source": "paper PMC3129977", "about": "(ACS chemical neuroscience, 2011)", "key": {"aggregated Aβ42 peptides [1]": {"target": "T1, aggregated Aβ42 peptides (Homo sapiens, UniProt P05067)", "T1 sequence (P05067 672-713 limits assumed)": "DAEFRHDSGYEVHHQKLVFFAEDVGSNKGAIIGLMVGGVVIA", "conditions": "earlier report; cited from earlier work"}, "aggregated Aβ42 peptides [2]": {"target": "T1, aggregated Aβ42 peptides", "test": "Fluorescence studies with aggregated Aβ peptides", "assay_type": "binding"}, "[3]": {"target": "Aβ plaques in brain sections from an AD patient (Homo sapiens, UniProt P05067)", "sequence (P05067 672-711 limits assumed)": "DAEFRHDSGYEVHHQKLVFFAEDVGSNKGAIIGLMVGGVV", "test": "Staining of frozen human brain tissue sections", "conditions": "60 μM probe in PBS, 30 min", "summary_of_the_method": "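Frozen AD brain sections were dried for 1 h, passed through 100%, 95% and 70% ethanol (5 min each), rinsed in water, and equilibrated 15 min in PBS. Probe was diluted 1:50 from 3 mM PBS stock to 60 μM final and applied for 30 min at room temperature. Sections were PBS-washed, coverslipped and imaged by epifluorescence. Plaque/background intensity was normalized to a reference probe, as mean ± SD, n = 10 measurements per probe.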"}, "[4]": {"conditions": "free probe 4 μM, 5% DMSO in nanopure water, before mixing with aggregated Aβ42"}, "[5]": {"conditions": "probe 4 μM after mixing with aggregated Aβ42 (5 μM)"}}}
{"smiles": "COCCOCCOCCOC(=O)/C(C#N)=C/c1ccc2cc(N3CCCCC3)ccc2c1", "note": "[Compound 6]", "values": [{"measurement": "Fluorescence change upon binding to Aβ fibrils", "setting": "aggregated Aβ42 peptides [1]", "result": "large increase in fluorescence intensity"}, {"measurement": "Em. max before", "setting": "aggregated Aβ42 peptides [2]; [4]", "result": 590, "unit": "nm"}, {"measurement": "Exc. max before", "setting": "aggregated Aβ42 peptides [2]; [4]", "result": 415, "unit": "nm"}, {"measurement": "Em. max after", "setting": "aggregated Aβ42 peptides [2]; [5]", "result": 545, "unit": "nm"}, {"measurement": "Exc. max after", "setting": "aggregated Aβ42 peptides [2]; [5]", "result": 410, "unit": "nm"}, {"measurement": "Fold increase in emission intensity upon association with aggregated Aβ42", "setting": "aggregated Aβ42 peptides [2]; probe 4 μM, aggregated Aβ42 5 μM", "result": 7.7, "unit": "fold"}, {"measurement": "Fluorescence contrast between plaques and surrounding tissue", "setting": "[3]", "result": "weaker observed contrast"}, {"measurement": "Staining of Aβ plaques", "setting": "[3]", "result": "stained"}]}
